Results on 26 compounds are retold here after ChEMBL document CHEMBL4190407, “Identification of Morpholino Thiophenes as Novel Mycobacterium tuberculosis Inhibitors, Targeting QcrB” (J Med Chem, 2018).

The structures appear in SMILES notation. Values after ≈ are worked out from the molar mass of the structure shown. Active and inactive are the calls of the source. The calls are words filed in the database; no cut-off is given here.

The target of data set [1] is Cytochrome bc1 complex cytochrome b subunit (Mycobacterium tuberculosis (strain ATCC 25618 / H37Rv)) (UniProt P9WP37). Nature of the data set: Inhibition of QcrB in Mycobacterium tuberculosis H37Rv ATCC 25618 assessed as reduction in ATP level measured up to 0.1 uM after 24 hrs by BacTiter-Glo assay. In outline: (§1)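 H37Rv exposed to compounds for 24 h. Intrabacterial ATP measured by BacTiter-Glo as relative luminescence units, with growth followed by OD590. Representative of 2 independent experiments.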
Chain of Cytochrome bc1 complex cytochrome b subunit (Mycobacterium tuberculosis (strain ATCC 25618 / H37Rv)) (P9WP37 whole entry, one chain of several): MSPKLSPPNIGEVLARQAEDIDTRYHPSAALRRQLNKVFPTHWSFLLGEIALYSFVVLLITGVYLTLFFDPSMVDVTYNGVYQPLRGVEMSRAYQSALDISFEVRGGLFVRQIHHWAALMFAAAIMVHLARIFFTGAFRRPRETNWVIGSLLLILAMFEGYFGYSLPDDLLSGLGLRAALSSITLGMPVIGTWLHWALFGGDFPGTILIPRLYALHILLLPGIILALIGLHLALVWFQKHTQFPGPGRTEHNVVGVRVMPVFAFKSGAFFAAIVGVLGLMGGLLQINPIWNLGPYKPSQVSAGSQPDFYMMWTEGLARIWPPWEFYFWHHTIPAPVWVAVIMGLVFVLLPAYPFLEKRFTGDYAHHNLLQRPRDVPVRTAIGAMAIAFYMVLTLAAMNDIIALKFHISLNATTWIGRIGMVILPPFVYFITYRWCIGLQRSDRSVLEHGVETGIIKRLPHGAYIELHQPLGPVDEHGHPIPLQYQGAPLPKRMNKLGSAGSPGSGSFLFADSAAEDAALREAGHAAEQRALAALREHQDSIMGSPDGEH

Data set [2] can be described thus: Intrinsic clearance in CD-1 mouse liver microsomes in presence of NADPH up to 30 mins by UPLC-MS/MS analysis. The class given is ADME, microsome. The settings on record: 0.5 h.
In the next data set the target is Cytochrome P450 2D6 (Homo sapiens, UniProt P10635). Description: Inhibition of CYP2D6 (unknown origin). Format: ADME.
Chain of Cytochrome P450 2D6 (P10635 whole entry): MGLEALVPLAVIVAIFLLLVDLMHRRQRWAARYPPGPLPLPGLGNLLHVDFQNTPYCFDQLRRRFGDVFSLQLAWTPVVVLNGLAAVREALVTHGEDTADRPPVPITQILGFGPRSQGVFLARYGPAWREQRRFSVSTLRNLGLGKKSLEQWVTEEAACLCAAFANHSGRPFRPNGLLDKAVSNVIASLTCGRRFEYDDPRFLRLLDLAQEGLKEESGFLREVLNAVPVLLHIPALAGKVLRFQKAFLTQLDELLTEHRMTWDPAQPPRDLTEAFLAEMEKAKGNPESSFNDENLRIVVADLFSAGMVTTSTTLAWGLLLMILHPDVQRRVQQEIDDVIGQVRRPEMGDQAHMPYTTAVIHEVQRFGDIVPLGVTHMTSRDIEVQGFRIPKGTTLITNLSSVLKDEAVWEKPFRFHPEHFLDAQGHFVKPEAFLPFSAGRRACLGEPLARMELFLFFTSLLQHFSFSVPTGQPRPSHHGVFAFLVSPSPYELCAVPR
For data set [3], the system named is Mycobacterium tuberculosis. Nature of the data set: Antimycobacterial activity against Mycobacterium tuberculosis H37Rv ATCC 25618 after 5 days. Format: functional. The settings on record: H37Rv ATCC 25618, 120 h. An outline of the steps:
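Growth measured in Middlebrook 7H9 with 10% OADC and 0.05% Tween 80 under aerobic conditions, covering H37Rv (ATCC 25618) and QcrB mutant strains. Growth read after 5 days at 37 °C. MIC90 is the concentration giving 90% growth inhibition, obtained by curve fitting (Levenberg–Marquardt). Mean ± SD of at least two independent experiments.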

The target of the next data set is Cytochrome P450 2C9 (Homo sapiens, UniProt P11712). Description: Inhibition of CYP2C9 (unknown origin). Format: ADME.
Chain of Cytochrome P450 2C9 (P11712 whole entry): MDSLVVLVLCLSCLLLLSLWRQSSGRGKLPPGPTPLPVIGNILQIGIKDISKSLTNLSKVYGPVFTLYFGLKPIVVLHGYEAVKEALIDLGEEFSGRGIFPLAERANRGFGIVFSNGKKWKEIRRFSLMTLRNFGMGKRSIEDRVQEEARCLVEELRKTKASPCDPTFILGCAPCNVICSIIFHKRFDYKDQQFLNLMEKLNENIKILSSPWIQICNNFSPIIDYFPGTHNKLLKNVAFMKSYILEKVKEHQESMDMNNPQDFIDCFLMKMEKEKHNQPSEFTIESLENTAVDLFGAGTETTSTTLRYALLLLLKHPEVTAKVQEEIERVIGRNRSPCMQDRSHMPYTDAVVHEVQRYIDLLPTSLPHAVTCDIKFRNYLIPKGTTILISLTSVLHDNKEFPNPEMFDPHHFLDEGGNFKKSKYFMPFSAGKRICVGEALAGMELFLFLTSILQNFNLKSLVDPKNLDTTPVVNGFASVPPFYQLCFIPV
In another data set the target is Cytochrome P450 2C19 (Homo sapiens, UniProt P33261). Nature of the data set: Inhibition of CYP2C19 (unknown origin). The class given is ADME.
Chain of Cytochrome P450 2C19 (P33261 whole entry): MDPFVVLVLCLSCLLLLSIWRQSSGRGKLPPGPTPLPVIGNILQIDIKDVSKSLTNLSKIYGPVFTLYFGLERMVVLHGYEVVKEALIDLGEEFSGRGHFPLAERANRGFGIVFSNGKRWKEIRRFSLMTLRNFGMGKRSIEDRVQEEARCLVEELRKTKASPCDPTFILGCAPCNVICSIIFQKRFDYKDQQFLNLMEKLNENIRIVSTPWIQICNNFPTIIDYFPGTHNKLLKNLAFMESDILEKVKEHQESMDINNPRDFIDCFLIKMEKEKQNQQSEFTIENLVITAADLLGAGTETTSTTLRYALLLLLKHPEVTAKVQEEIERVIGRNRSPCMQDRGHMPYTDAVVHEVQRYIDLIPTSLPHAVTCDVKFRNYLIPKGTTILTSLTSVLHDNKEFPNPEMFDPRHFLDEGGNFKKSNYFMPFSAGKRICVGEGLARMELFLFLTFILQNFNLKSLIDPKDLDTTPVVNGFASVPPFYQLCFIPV
Data set [4] concerns Vero. Nature of the data set: Cytotoxicity against African green monkey Vero cells. The class given is cell-based. The settings on record: chlorocebus sabaeus.
A short description of data set [5]: Clearance in human liver microsomes. Format: ADME, microsome.
Data set [6] relates to Mus musculus. Description: AUC in C57 Black mouse at 3 mg/kg, iv administered as bolus dose by UPLC-MS/MS analysis. Format: ADME, organism-based. The settings on record: in vivo.
Data set [7] has as its target Cytochrome bc1 complex cytochrome b subunit (Mycobacterium tuberculosis (strain ATCC 25618 / H37Rv)) (UniProt P9WP37). Nature of the data set: Inhibition of QcrB in Mycobacterium tuberculosis H37Rv ATCC 25618 assessed as reduction in ATP level measured after 24 hrs by BacTiter-Glo assay. An outline of the steps: as §1
In the next data set the target is T1, Cytochrome P450 1A2 (Homo sapiens, UniProt P05177).
T1 sequence (P05177 whole entry): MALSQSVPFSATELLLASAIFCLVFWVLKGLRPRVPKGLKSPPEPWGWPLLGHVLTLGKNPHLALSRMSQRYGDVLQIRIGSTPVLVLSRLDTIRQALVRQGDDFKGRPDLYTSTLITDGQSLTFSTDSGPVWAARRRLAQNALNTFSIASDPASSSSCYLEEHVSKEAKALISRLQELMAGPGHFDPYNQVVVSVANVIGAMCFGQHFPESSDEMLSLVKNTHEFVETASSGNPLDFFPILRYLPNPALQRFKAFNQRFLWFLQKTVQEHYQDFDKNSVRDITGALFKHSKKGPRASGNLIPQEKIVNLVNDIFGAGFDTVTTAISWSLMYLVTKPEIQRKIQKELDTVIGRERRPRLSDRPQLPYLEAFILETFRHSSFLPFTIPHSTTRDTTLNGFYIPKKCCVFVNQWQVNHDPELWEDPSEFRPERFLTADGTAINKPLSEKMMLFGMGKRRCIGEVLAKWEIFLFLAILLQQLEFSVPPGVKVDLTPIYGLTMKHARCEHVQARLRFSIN
Nature of the data set: Inhibition of CYP1A2 (unknown origin). Format: ADME.

Data set [8] relates to Mus musculus. Description: Toxicity in C57BL/6 mouse infected with Mycobacterium tuberculosis H37Rv at 100 mg/kg, po for 4 consecutive days starting from day 5 post infection. Format: organism-based. The settings on record: in vivo.
Data set [9] concerns Mus musculus. Nature of the data set: In vivo drug metabolism in C57 Black mouse assessed as oxidation of morpholine at 3 mg/kg, iv administered as bolus dose or 10 mg/kg, po via gavage by UPLC-MS/MS analysis. The class given is ADME, organism-based.
The test system of data set [10] is Mus musculus. Description: In vivo drug metabolism in C57 Black mouse assessed as de-ethylation at 3 mg/kg, iv administered as bolus dose or 10 mg/kg, po via gavage by UPLC-MS/MS analysis. The class given is ADME, organism-based.
Data set [11] deals with Vero. Nature of the data set: Cytotoxicity against African green monkey Vero cells assessed as growth inhibition measured after 2 days by CellTiter-Glo assay. The class given is cell-based. The settings on record: Chlorocebus sabaeus, 48 h.
The subject of data set [12] is Mus musculus. Description: Toxicity in C57BL/6 mouse infected with Mycobacterium tuberculosis H37Rv at 30 mg/kg, po for 8 consecutive days starting from day 1 post infection. The class given is organism-based. The settings on record: in vivo.

By MIC90 is commonly meant the lowest concentration that inhibits either 90% of growth or 90% of the strains tested, depending on the study. For orientation: AUC means concentration integrated over time. In general, IC50 refers to the concentration at which inhibition is half-maximal.

As to `CO[C@H]1/C=C/O[C@@]2(C)Oc3c(C)c(O)c4c(O)c(c(/C=N/N5CCN(C)CC5)c(O)c4c3C2=O)NC(=O)/C(C)=C\C=C\[C@H](C)[C@H](O)[C@@H](C)[C@@H](O)[C@@H](C)[C@H](OC(C)=O)[C@@H]1C`, the inhibition result in data set [1] was “Active”.

As to `COc1ccccc1CCOc1cc(N2CCOCC2)sc1C(N)=O`, the intrinsic clearance in data set [2] was found to be 26 mL/min/g.

On to `NC(=O)c1sc(N2CCOCC2)cc1OCCc1ccccc1`, for which the INH at Cytochrome P450 2D6 is 5 µM; on Cytochrome P450 2C9 it was 5.1 µM; on Cytochrome P450 2C19, 5.9 µM; on Cytochrome P450 1A2 it was under 5 µM. Besides, the MIC90 in data set [3] is 0.72 to 0.8 µM (≈ 0.239 to 0.266 µg/mL). For the same compound, in the data set with Vero [4], the Activity is over 100 µM. The compound also showed a CLH in [5] of 3.5 mL/min/g. This compound also gave an AUC in the data set with Mus musculus [6] of 29000 ng·min/mL. Also, in data set [7], the inhibition result is “Dose-dependent effect”.

With `NC(=O)c1sc(N2CCOCC2=O)cc1OCCc1ccccc1`, the intrinsic clearance in [2] was determined as 7 mL/min/g.

For `COc1cccc(CCOc2cc(N3CCOCC3)sc2C(N)=O)c1`, in data set [2], the intrinsic clearance was found to be 10 mL/min/g.

Regarding `NC(=O)c1sc(-n2nccn2)cc1OCCc1ccccc1`, in data set [2], the intrinsic clearance came out at 30 mL/min/g.

Turning to `CC1(COc2cc(N3CCOCC3)sc2C(N)=O)COC1`, the exposure (AUC) in the data set on Mus musculus [6] amounted to 980000 ng·min/mL.

Regarding `NC(=O)c1sc(N2CCOCC2)cc1OCCc1ccc(OC(F)(F)F)cc1`, in the data set with Mus musculus [8], the Activity result is given as “Non-Toxic”. This compound also returned an MIC90 in data set [3] of 0.2 to 0.24 µM (≈ 0.0833 to 0.0999 µg/mL). Besides, the Drug metabolism result in the data set on Mus musculus [9] and with Mus musculus [10] was “Metabolite_Detected” each time. The inhibition entry in data set [7] is “Dose-dependent effect”.

In [3], `COCCN(C)c1cc(OCCc2ccccc2)c(C(N)=O)s1` gave an MIC90 of over 20 µM. Also, the intrinsic clearance in data set [2] amounted to 28 mL/min/g. Moreover, in the data set with Vero [11], the IC50 was over 100 µM.

Compound `CC1COCCN1c1cc(OCCc2ccccc2)c(C(N)=O)s1` (stereo not drawn) returned an MIC90 in data set [3] of over 20 µM. The intrinsic clearance in data set [2] is 11 mL/min/g. Further, the IC50 with Vero [11] came out at 77 µM.

As for `COC(=O)c1sc(N2CCOCC2)cc1OCCc1ccccc1`, the intrinsic clearance in data set [2] is 50 mL/min/g.

In the case of `NC(=O)c1sc(N2CCOCC2)cc1OCCN1CCOCC1`, the intrinsic clearance in data set [2] stood at 0.9 mL/min/g.

With `CNC(=O)c1sc(N2CC3CC2CO3)cc1OCCc1ccccc1` (stereo not drawn), in [2], the intrinsic clearance worked out at 13 mL/min/g.

Consider `COc1c(N2C[C@@H]3CCCN[C@@H]3C2)c(F)cc2c(=O)c(C(=O)O)cn(C3CC3)c12` [MOXIFLOXACIN], for which the Activity result with Mus musculus [12] is “Non-Toxic”.

On to `CNC(=O)c1sc(N2CCOCC2)cc1OCCc1ccccc1`, for which the intrinsic clearance in [2] worked out at 36 mL/min/g. Moreover, the inhibition result in [7] is “Dose-dependent effect”.

The compound `COc1ccc(CCOc2cc(N3CCOCC3)sc2C(N)=O)cc1` returned an MIC90 in data set [3] of 0.6 to 0.63 µM (≈ 0.217 to 0.228 µg/mL).

`O=C(NO)c1sc(N2CCOCC2)cc1OCCc1ccccc1`: the intrinsic clearance in data set [2] was determined as 6 mL/min/g.

In the case of `NC(=O)c1sc(N2CCOCC2)cc1OCc1ccccc1`, the intrinsic clearance in data set [2] was found to be 14 mL/min/g.

Turning to `NC(=O)c1ccc(N2CCOCC2)cc1OCCc1ccccc1`, the intrinsic clearance in data set [2] is 12 mL/min/g.

Turning to `CON(C)C(=O)c1sc(N2CCOCC2)cc1OCCc1ccccc1`, in the data set with Vero [11], the IC50 amounted to 78 µM.

`NC(O)C1SC(N2CCOCC2)CC1OCC(F)(F)C1CCCCC1` (stereo not drawn) registered an MIC90 in [3] of over 20 µM. In data set [2], the intrinsic clearance was 19 mL/min/g. Also, the IC50 with Vero [11] came to 95 µM.

With `CCc1nc2ccc(Cl)cn2c1C(=O)NCc1ccc(N2CCC(c3ccc(OC(F)(F)F)cc3)CC2)cc1`, the inhibition entry in [1] is “Active”.

Take `CCOC(=O)NC(=O)c1sc(N2CCOCC2)cc1OCCc1ccccc1`: in data set [2], the intrinsic clearance came out at 1 mL/min/g.

On to `NC(=O)c1sc(CN2CCOCC2)cc1OCCc1ccccc1`, for which the intrinsic clearance in data set [2] is 3 mL/min/g.

Regarding `NC(=O)c1sc(N2CCOCC2)cc1OCCc1cccc(F)c1`, the intrinsic clearance in data set [2] stood at 18 mL/min/g. In addition, in data set [7], the inhibition entry is “Dose-dependent effect”.

Compound `NC(=O)c1sc(N2CCOCC2)cc1CCCc1ccc(F)cc1` yielded an MIC90 in [3] of 0.9 µM (≈ 0.314 µg/mL). The intrinsic clearance in data set [2] was 13 mL/min/g. Also, the IC50 with Vero [11] was over 100 µM.
